From ChEMBL document CHEMBL3739273, “Synthesis, biological activity evaluation and molecular docking studies of novel coumarin substituted thiazolyl-3-aryl-pyrazole-4-carbaldehydes” (Bioorg Med Chem Lett, 2015)
Converted amounts (≈) assume the structure as drawn. The source made the active and inactive calls. No cut-off for these calls is given here.

Legend:
[1] = tested on: HeLa; experiment: Induction of apoptosis in human HeLa cell assessed as nuclear condensation after 24 hrs by Hoechst 33258 staining based fluorescence microscopic analysis; type: functional
Summary of the method: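 HeLa cells treated at 10 µM for 24 h, washed with PBS, then stained with Hoechst 33258 ([…]) for 20 min. Chromatin condensation imaged by fluorescence microscopy with a DAPI filter.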

[2] = tested on: Bacillus spizizenii; experiment: Antibacterial activity against Bacillus subtilis ATCC 6633 assessed as growth inhibition at 100 ug/ml after 24 hrs by agar well diffusion method; type: functional, organism-based
Summary of the method: (§1)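 Agar well diffusion. Compounds were tested at 10, 20, 100, 200 and 300 µg/mL, and the zone of inhibition was measured in mm. Gentamycin sulfate was the reference drug.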

[3] = tested on: Staphylococcus aureus; experiment: Antibacterial activity against methicillin-resistant Staphylococcus aureus NCTC 13616 after 24 hrs by microtiter plate method; type: functional; details: NCTC 13616, 24 h
[4] = tested on: Bacillus cereus; experiment: Antibacterial activity against Bacillus cereus ATCC 14579 after 24 hrs by microtiter plate method; type: functional; details: ATCC 14579, 24 h
Summary of the method: (§2)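 Test concentrations reported in µg/mL. Gentamycin sulfate and ampicillin were the reference drugs.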

[5] = tested on: Bacillus spizizenii; experiment: Antibacterial activity against Bacillus subtilis ATCC 6633 after 24 hrs by microtiter plate method; type: functional; details: ATCC 6633, 24 h; summary of the method: as §2
[6] = tested on: Escherichia coli; experiment: Antibacterial activity against Escherichia coli ATCC 8739 assessed as growth inhibition at 100 ug/ml after 24 hrs by agar well diffusion method; type: functional; details: for zone of inhibition at 100 µg/mL: ATCC 8739, 24 h, read-out: IZ; summary of the method: as §1
[7] = tested on: Staphylococcus aureus; experiment: Bactericidal activity against methicillin-resistant Staphylococcus aureus NCTC 13616 after 24 hrs; type: functional; details: NCTC 13616, 24 h, read-out: MBC99.9
Summary of the method: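 MBC determined by a standard MBC protocol run alongside the MIC determination. Gentamycin sulfate and ampicillin served as reference drugs.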

[8] = tested on: Bacillus cereus; experiment: Antibacterial activity against Bacillus cereus ATCC 14579 assessed as growth inhibition at 100 ug/ml after 24 hrs by agar well diffusion method; type: functional; summary of the method: as §1
[9] = tested on: Staphylococcus aureus; experiment: Antibacterial activity against methicillin-resistant Staphylococcus aureus NCTC 13616 assessed as growth inhibition at 100 ug/ml after 24 hrs by agar well diffusion method; type: functional, organism-based
Summary of the method: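 Agar well diffusion assay with compounds applied to wells at several concentrations, including the 100 level reported here. The zone of inhibition was measured in mm. Gentamycin sulfate was the standard drug.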

[10] = target: T1, Cytochrome P450 2A6 (Homo sapiens, UniProt P11509); experiment: Inhibition of human microsomal CYP2A6; type: ADME
T1 sequence (P11509 whole entry): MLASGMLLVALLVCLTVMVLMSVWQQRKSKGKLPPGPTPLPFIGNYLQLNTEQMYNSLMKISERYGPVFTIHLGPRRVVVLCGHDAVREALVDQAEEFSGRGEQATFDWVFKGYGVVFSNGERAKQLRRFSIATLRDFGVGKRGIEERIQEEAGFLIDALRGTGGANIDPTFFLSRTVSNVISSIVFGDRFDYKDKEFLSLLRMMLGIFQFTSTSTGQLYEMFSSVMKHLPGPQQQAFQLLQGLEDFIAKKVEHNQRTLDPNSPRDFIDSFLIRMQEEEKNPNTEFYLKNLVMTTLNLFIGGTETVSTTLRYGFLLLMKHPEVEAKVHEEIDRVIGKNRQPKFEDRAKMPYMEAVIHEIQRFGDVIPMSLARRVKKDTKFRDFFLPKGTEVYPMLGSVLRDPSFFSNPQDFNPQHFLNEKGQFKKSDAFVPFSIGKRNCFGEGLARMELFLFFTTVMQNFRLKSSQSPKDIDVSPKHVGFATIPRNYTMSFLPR

[11] = Anticancer activity against human DU145 cells assessed as cell viability after 48 hrs by MTT assay; type: functional, cell-based; details: DU-145, 48 h
Summary of the method: (§3)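 MTT cytotoxicity assay in human DU-145 prostate, MCF-7 breast and HeLa cervical cancer cell lines. Doxorubicin was the reference drug.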

[12] = tested on: Proteus vulgaris; experiment: Antibacterial activity against Proteus vulgaris ATCC 13315 after 24 hrs by microtiter plate method; type: functional; details: ATCC 13315, 24 h; summary of the method: as §2
[13] = n-Octanol-phosphate buffer partition coefficient, log P of the compound at pH 7.4 after 30 mins by shake flask method; type: physicochemical
Summary of the method: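 Shake-flask partition between n-octanol and 50 mM phosphate buffer, pH 7.4. P calculated and expressed as logP.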

[14] = tested on: Escherichia coli; experiment: Antibacterial activity against Escherichia coli ATCC 8739 after 24 hrs by microtiter plate method; type: functional; details: ATCC 8739, 24 h; summary of the method: as §2
[15] = tested on: Proteus vulgaris; experiment: Antibacterial activity against Proteus vulgaris ATCC 13315 assessed as growth inhibition at 100 ug/ml after 24 hrs by agar well diffusion method; type: functional; details: for zone of inhibition at 100 µg/mL: ATCC 13315, 24 h, read-out: IZ; summary of the method: as §1
[16] = tested on: Bacillus cereus; experiment: Bactericidal activity against Bacillus cereus ATCC 14579 after 24 hrs; type: functional; details: ATCC 14579, 24 h, read-out: MBC99.9
Summary of the method: (§4)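 MBC determined by a standard MBC protocol alongside the MIC, with values in µg/mL. Gentamycin sulfate and ampicillin were the references.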

[17] = tested on: Bacillus spizizenii; experiment: Bactericidal activity against Bacillus subtilis ATCC 6633 after 24 hrs; type: functional; details: ATCC 6633, 24 h, read-out: MBC99.9; summary of the method: as §4
[18] = tested on: Escherichia coli; experiment: Bactericidal activity against Escherichia coli ATCC 8739 after 24 hrs; type: functional; details: ATCC 8739, 24 h, read-out: MBC99.9; summary of the method: as §4
[19] = tested on: Klebsiella pneumoniae; experiment: Antibacterial activity against Klebsiella pneumoniae ATCC 43816 after 24 hrs by microtiter plate method; type: functional; details: ATCC 43816, 24 h; summary of the method: as §2
[20] = tested on: MCF7; experiment: Anticancer activity against human MCF7 cells assessed as cell viability after 48 hrs by MTT assay; type: functional, cell-based; details: MCF7, 48 h; summary of the method: as §3
[21] = tested on: Proteus vulgaris; experiment: Bactericidal activity against Proteus vulgaris ATCC 13315 after 24 hrs; type: functional; details: ATCC 13315, 24 h, read-out: MBC99.9; summary of the method: as §4
[22] = tested on: Klebsiella pneumoniae; experiment: Bactericidal activity against Klebsiella pneumoniae ATCC 43816 after 24 hrs; type: functional; details: ATCC 43816, 24 h, read-out: MBC99.9; summary of the method: as §4
[23] = tested on: Klebsiella pneumoniae; experiment: Antibacterial activity against Klebsiella pneumoniae ATCC 43816 assessed as growth inhibition at 100 ug/ml after 24 hrs by agar well diffusion method; type: functional; details: for zone of inhibition at 100 µg/mL: ATCC 43816, 24 h, read-out: IZ; summary of the method: as §1
[24] = tested on: HeLa; experiment: Anticancer activity against human HeLa cells assessed as cell viability after 48 hrs by MTT assay; type: functional, cell-based; summary of the method: as §3
[25] = tested on: HeLa; experiment: Anticancer activity against human HeLa cells assessed as cell viability at 10 uM after 48 hrs by MTT assay; type: functional, cell-based

SMILES	growth inhibition (GI) [2]	MIC [3] [µg/mL]	MIC [4] [µg/mL]	MIC [5] [µg/mL]	MBC [7] [µg/mL]	growth inhibition (GI) [8]	growth inhibition (GI) [9]	Ki [10] [µM]	IC50 [11] [µM]	MIC [12] [µg/mL]	logD at 0.5 h [13]	MIC [14] [µg/mL]	MBC [16] [µg/mL]	MBC [17] [µg/mL]	MBC [18] [µg/mL]	MIC [19] [µg/mL]	IC50 [20] [µM]	MBC [21] [µg/mL]	MBC [22] [µg/mL]	IC50 [24] [µM]	further results
Cc1ccc(-c2nn(-c3nc(-c4cc5cc(Br)cc(Br)c5oc4=O)cs3)cc2C=O)cc1	Active	106 (≈ 185 µM)	72.8 (≈ 127 µM)	92.4 (≈ 162 µM)	175 (≈ 306 µM)	Active	Active	0.00173	10.8	101 (≈ 176 µM)	3.34	86.5 (≈ 151 µM)	110 (≈ 193 µM)	150 (≈ 263 µM)	130 (≈ 228 µM)	79.1 (≈ 138 µM)	24.5	150 (≈ 263 µM)	115 (≈ 201 µM)	6.25	Activity [1]: Active; zone of inhibition at 100 µg/mL [6]: 22 mm; zone of inhibition at 100 µg/mL [15]: 20 mm; zone of inhibition at 100 µg/mL [23]: 24 mm
O=Cc1cn(-c2nc(-c3cc4cc(Br)ccc4oc3=O)cs2)nc1-c1ccc(Cl)cc1	Active	123 (≈ 240 µM)	115 (≈ 224 µM)	120 (≈ 233 µM)	185 (≈ 361 µM)	Active	Active	0.0132	22.3	128 (≈ 249 µM)	3.07	118 (≈ 229 µM)	170 (≈ 332 µM)	175 (≈ 341 µM)	230 (≈ 449 µM)	115 (≈ 224 µM)	85	250 (≈ 488 µM)	172 (≈ 335 µM)	9.46	growth inhibition (GI) [6]: Active; growth inhibition (GI) [25]: Active; growth inhibition (GI) [15]: Active; growth inhibition (GI) [23]: Active
O=Cc1cn(-c2nc(-c3cc4cc(Br)cc(Br)c4oc3=O)cs2)nc1-c1ccccc1	Active	117 (≈ 210 µM)	119 (≈ 214 µM)	118 (≈ 212 µM)	175 (≈ 314 µM)	Active	Active	0.00341	28	120 (≈ 215 µM)	3.11	116 (≈ 207 µM)	240 (≈ 431 µM)	240 (≈ 431 µM)	170 (≈ 305 µM)	119 (≈ 214 µM)	22.2	240 (≈ 431 µM)	240 (≈ 431 µM)	13.7	growth inhibition (GI) [6]: Active; growth inhibition (GI) [15]: Active; growth inhibition (GI) [23]: Active
Cc1ccc(-c2nn(-c3nc(-c4cc5cc(Cl)cc(Cl)c5oc4=O)cs3)cc2C=O)cc1	Active	116 (≈ 240 µM)	100 (≈ 208 µM)	98.2 (≈ 204 µM)	230 (≈ 477 µM)	Active	Active	0.00257	14.7	105 (≈ 218 µM)	3.6	101 (≈ 210 µM)	150 (≈ 311 µM)	145 (≈ 301 µM)	150 (≈ 311 µM)	101 (≈ 209 µM)	14.6	210 (≈ 435 µM)	150 (≈ 311 µM)	5.75	Activity [1]: Active; zone of inhibition at 100 µg/mL [6]: 18 mm; growth inhibition (GI) [25]: Active; zone of inhibition at 100 µg/mL [15]: 18 mm; zone of inhibition at 100 µg/mL [23]: 20 mm
O=Cc1cn(-c2nc(-c3cc4cc(Cl)ccc4oc3=O)cs2)nc1-c1ccc(Cl)cc1	Active	134 (≈ 286 µM)	111 (≈ 237 µM)	112 (≈ 240 µM)	265 (≈ 566 µM)	Active	Active	0.0166	14.9	131 (≈ 279 µM)	3.06	126 (≈ 270 µM)	165 (≈ 352 µM)	165 (≈ 352 µM)	250 (≈ 534 µM)	117 (≈ 251 µM)	18.7	260 (≈ 555 µM)	240 (≈ 512 µM)	9.51	growth inhibition (GI) [6]: Active; growth inhibition (GI) [25]: Active; growth inhibition (GI) [15]: Active; growth inhibition (GI) [23]: Active
